ChEMBL document CHEMBL3774373, “Activity and Predicted Nephrotoxicity of Synthetic Antibiotics Based on Polymyxin B” (J Med Chem, 2016)
Values after ≈ are worked out from the molar mass of the structure shown. Bridge positions count the residues as written; N and C are the ends. Square brackets hold non-standard residues; d marks the D form. Peptide text beside a SMILES is read from it. * marks the point of attachment. dDab = NCC[C@@H](N)C(=O)O; Octanoyl = CCCCCCCC(=O)*; Dab = NCC[C@H](N)C(=O)O

Assays:
Klebsiella pneumoniae [1] = assay: Antibacterial activity against Klebsiella pneumoniae ATCC BAA-2146 expressing NDM-1 after 18 hrs by 2 fold serial dilution method; format: functional; conditions: ATCC BAA-2146, 18 h
How it was run: (§1)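 Overnight cultures at 37 °C in nutrient or Mueller Hinton broth with shaking were diluted 50-fold in MHB and grown 1.5–3 h to mid-log phase. The inoculum was 5×10^5 CFU/mL in MHB. Compounds were 2-fold serially diluted, final 32 to 0.015 μg/mL. After 18 h at 37 °C, the MIC was read visually as the lowest concentration with no visible growth.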

Pseudomonas aeruginosa [2] = assay: Antibacterial activity against clinical isolate polymyxin resistant Pseudomonas aeruginosa FADDI-PA070 after 18 hrs by 2 fold serial dilution method; format: functional; conditions: FADDI-PA070, 18 h
How it was run: (§2)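 Polymyxin-resistant clinical isolates were grown overnight at 37 °C in NB or MHB with shaking, diluted 50-fold in MHB and grown 1.5–3 h to mid-log phase. The inoculum was 5×10^5 CFU/mL. Compounds were 2-fold broth serial dilutions, final 32 to 0.015 μg/mL; the polymyxin controls ran 128–0.06 μg/mL. The MIC was the lowest concentration with no visible growth after 18 h at 37 °C.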

Pseudomonas aeruginosa [3] = assay: Antibacterial activity against clinical isolate polymyxin resistant Pseudomonas aeruginosa PA9704 after 18 hrs by 2 fold serial dilution method; format: functional; conditions: PA9704, 18 h; how it was run: as §2
Pseudomonas aeruginosa [4] = assay: Antibacterial activity against Pseudomonas aeruginosa ATCC 27853 after 18 hrs by 2 fold serial dilution method; format: functional; conditions: ATCC 27853, 18 h
How it was run: (§3)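 Overnight cultures in nutrient or Mueller Hinton broth at 37 °C with shaking, diluted 50-fold into fresh MHB and grown 1.5–3 h to mid-log. Inoculum 5×10^5 CFU/mL in 2-fold serial dilutions, final range 32 to 0.015 μg/mL. MIC read visually after 18 h at 37 °C as the lowest concentration with no visible growth.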

[5] = Cytotoxicity against HK2 cells assessed as LDH release by Western blot analysis; format: cell-based, HK-2; conditions: human, primary human renal proximal tubule epithelial cells; read-out: CC50
Klebsiella pneumoniae [6] = assay: Antibacterial activity against Klebsiella pneumoniae ATCC 13883 after 18 hrs by 2 fold serial dilution method; format: functional; conditions: ATCC 13883, 18 h; how it was run: as §3
[7] = Cytotoxicity against human HepG2 cells after 24 hrs by resazurin assay; format: cell-based; conditions: HepG2 cells
Klebsiella pneumoniae [8] = assay: Antibacterial activity against clinical isolate carbapenem and polymyxin resistant Klebsiella pneumoniae Koprana 100650661:1 after 18 hrs by 2 fold serial dilution method; format: functional; conditions: Koprana 100650661:1, 18 h; how it was run: as §2
Acinetobacter baumannii [9] = assay: Antibacterial activity against Acinetobacter baumannii ATCC 19606 after 18 hrs by 2 fold serial dilution method; format: functional; conditions: ATCC 19606, 18 h; how it was run: as §3
Staphylococcus aureus = assay: microbe, parasite or virus in culture; conditions: ATCC 25923, 18 h
[10] = Cytotoxicity against HK2 cells assessed as GGT release by Western blot analysis; format: cell-based, HK-2; conditions: human, primary human renal proximal tubule epithelial cells; read-out: CC50
Klebsiella pneumoniae [11] = assay: Antibacterial activity against clinical isolate carbapenem and polymyxin resistant Klebsiella pneumoniae 138-16357-20362 after 18 hrs by 2 fold serial dilution method; format: functional; conditions: 138-16357-20362, 18 h; how it was run: as §2
[12] = Cytotoxicity against HEK293 cells after 24 hrs by resazurin assay; format: cell-based; conditions: human, HEK293 cells
Klebsiella pneumoniae [13] = assay: Antibacterial activity against multidrug resistant Klebsiella pneumoniae ATCC 700603 after 18 hrs by 2 fold serial dilution method; format: functional; conditions: Klebsiella pneumoniae, 700603, 18 h; how it was run: as §1
Escherichia coli [14] = assay: Antibacterial activity against Escherichia coli ATCC 25922 after 18 hrs by 2 fold serial dilution method; format: functional; conditions: ATCC 25922, 18 h; how it was run: as §3
Acinetobacter baumannii [15] = assay: Antibacterial activity against clinical isolate carbapenem and polymyxin resistant Acinetobacter baumannii Ptyela 100734512:2 after 18 hrs by 2 fold serial dilution method; format: functional; conditions: Ptyela 100734512:2, 18 h; how it was run: as §2
Escherichia coli [16] = assay: Antibacterial activity against Escherichia coli IFO12734; format: functional
Pseudomonas aeruginosa [17] = assay: Antibacterial activity against Pseudomonas aeruginosa IFO3080; format: functional

Structure (SMILES)	MIC (Klebsiella pneumoniae [1]) [µg/mL]	MIC (Pseudomonas aeruginosa [2]) [µg/mL]	MIC (Pseudomonas aeruginosa [3]) [µg/mL]	MIC (Pseudomonas aeruginosa [4]) [µg/mL]	CC50 [5] [µg/mL]	MIC (Klebsiella pneumoniae [6]) [µg/mL]	CC50 at 24 h [7] [µM]	MIC (Klebsiella pneumoniae [8]) [µg/mL]	MIC (Acinetobacter baumannii [9]) [µg/mL]	MIC (Staphylococcus aureus) [µg/mL]	CC50 [10] [µg/mL]	MIC (Klebsiella pneumoniae [11]) [µg/mL]	CC50 at 24 h [12] [µM]	MIC (Klebsiella pneumoniae [13]) [µg/mL]	MIC (Escherichia coli [14]) [µg/mL]	MIC (Acinetobacter baumannii [15]) [µg/mL]	MIC (Escherichia coli [16]) [µM]	MIC (Pseudomonas aeruginosa [17]) [µM]
CCCCCCCC(=O)N[C@@H](CCN)C(=O)N[C@H](C(=O)NCC(=O)N[C@H]1CCNC(=O)[C@H]([C@@H](C)O)NC(=O)[C@H](CCN)NC(=O)[C@H](CCN)NC(=O)[C@H](CC(C)C)NC(=O)[C@@H](Cc2ccccc2)NC(=O)[C@H](CCN)NC1=O)[C@@H](C)O (Octanoyl-[Dab]TG[Dab][Dab][dF]L[Dab][Dab]T; lactam 4-C)	0.5 (≈ 0.436 µM)	> 32	> 32	2 (≈ 1.74 µM)	122 (≈ 106 µM)	0.5 (≈ 0.436 µM)	> 300	> 32	1 (≈ 0.872 µM)	> 64	> 128	> 32	> 300	1 (≈ 0.872 µM)	0.5 (≈ 0.436 µM)	> 32		
CCCCCCCC(=O)N[C@@H](CCN)C(=O)N[C@H](C(=O)N[C@@H](CCN)C(=O)N[C@H]1CCNC(=O)[C@H]([C@@H](C)O)NC(=O)[C@H](CCN)NC(=O)[C@H](CCN)NC(=O)[C@H](CC(C)C)NC(=O)[C@@H](Cc2ccccc2)NC(=O)[C@H](CCN)NC1=O)[C@@H](C)O (Octanoyl-[Dab]T[Dab][Dab][Dab][dF]L[Dab][Dab]T; lactam 4-C)	0.5 (≈ 0.42 µM)	> 32	> 128	1 (≈ 0.841 µM)		2 (≈ 1.68 µM)	> 300	> 128	0.5 (≈ 0.42 µM)	> 128		> 128		1 (≈ 0.841 µM)	0.5 (≈ 0.42 µM)	> 64	0.5 (≈ 0.595 µg/mL)	1 (≈ 1.19 µg/mL)
CCCCCCCC(=O)N[C@@H](CCN)C(=O)N[C@H](C(=O)N[C@H](CO)C(=O)N[C@H]1CCNC(=O)[C@H]([C@@H](C)O)NC(=O)[C@H](CCN)NC(=O)[C@H](CCN)NC(=O)[C@H](CC(C)C)NC(=O)[C@@H](Cc2ccccc2)NC(=O)[C@H](CCN)NC1=O)[C@@H](C)O (Octanoyl-[Dab]T[dS][Dab][Dab][dF]L[Dab][Dab]T; lactam 4-C)	16 (≈ 13.6 µM)	> 32	> 32	2 (≈ 1.7 µM)		0.5 (≈ 0.425 µM)	> 300	> 32	1 (≈ 0.85 µM)	> 32		> 32		2 (≈ 1.7 µM)	4 (≈ 3.4 µM)	> 32		
CCCCCCCC(=O)N[C@H](CCN)C(=O)N[C@H](C(=O)NCC(=O)N[C@H]1CCNC(=O)[C@H]([C@@H](C)O)NC(=O)[C@H](CCN)NC(=O)[C@H](CCN)NC(=O)[C@H](CC(C)C)NC(=O)[C@@H](Cc2ccccc2)NC(=O)[C@H](CCN)NC1=O)[C@@H](C)O (Octanoyl-[dDab]TG[Dab][Dab][dF]L[Dab][Dab]T; lactam 4-C)	32 (≈ 27.9 µM)	> 32	> 32	16 (≈ 14 µM)		> 32	> 300	> 32	> 64	> 64		> 32		8 (≈ 6.98 µM)	> 32	> 32		
